Test results: ChEMBL document CHEMBL2434966, “Novel N-4-piperazinyl-ciprofloxacin-chalcone hybrids: synthesis, physicochemical properties, anticancer and topoisomerase I and II inhibitory activity” (Eur J Med Chem, 2013)

Assays:
Type in all cases: functional
SR = assay: Growth inhibition of human SR cells after 48 hrs by sulforhodamine B assay
Summary of the method: (§1)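 NCI 60-cell panel, five concentrations (10-fold dilutions, 0.01–100 µM), 48 h continuous exposure; SRB protein stain read spectrophotometrically. Percent growth from time-zero, untreated-control and treated absorbances. GI50 is the concentration giving 50% lower net protein increase than control. Values beyond the tested range are reported as more or less than the highest or lowest concentration.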

PC-3 [1] = assay: Growth inhibition of human PC3 cells assessed as cell growth at 10^-5 M after 48 hrs by sulforhodamine B assay; details: PC-3, 48 h, read-out: Activity
Summary of the method: (§2)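 NCI 60-cell-line primary one-dose screen. Cells were exposed to a single 10^-5 M concentration for 48 h. The end point was sulforhodamine B protein staining, read spectrophotometrically. Results are reported as percent growth of treated cells relative to untreated control cells.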

ACHN = assay: Growth inhibition of human ACHN cells after 48 hrs by sulforhodamine B assay; details: for CC50: read-out: LC50 (the source's name)
Summary of the method: (§3)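 NCI 60-panel five-dose test at 10-fold dilutions, 10^-4 to 10^-8 M, with 48 h continuous exposure and SRB protein read-out. Percent growth derived from time-zero, untreated-control and treated absorbances. GI50 is the concentration where [(Ti-Tz)/(C-Tz)]×100 = 50. TGI is taken at Ti = Tz. LC50 is taken at [(Ti-Tz)/Tz]×100 = -50.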

U-251 = assay: Growth inhibition of human U251 cells after 48 hrs by sulforhodamine B assay; details: U-251, 48 h; summary of the method: as §1
HCT-116 [2] = assay: Growth inhibition of human HCT116 cells assessed as cell growth at 10^-5 M after 48 hrs by sulforhodamine B assay; details: HCT-116, 48 h, read-out: Activity
Summary of the method: (§4)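 NCI 60-cell-line primary screen. Single concentration of 10^-5 M, 48 h incubation. End point by sulforhodamine B protein staining read spectrophotometrically. Reported as percent growth of treated cells relative to untreated control cells.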

UACC-62 = assay: Growth inhibition of human UACC62 cells after 48 hrs by sulforhodamine B assay; details: UACC-62, 48 h; summary of the method: as §1
[3] = Growth inhibition of human NCI-ADR-RES cells assessed as cell growth at 10^-5 M after 48 hrs by sulforhodamine B assay; details: read-out: Activity; summary of the method: as §2
DU-145 = assay: Growth inhibition of human DU145 cells after 48 hrs by sulforhodamine B assay; details: DU-145, 48 h; summary of the method: as §3
SK-OV-3 = assay: Growth inhibition of human SKOV3 cells after 48 hrs by sulforhodamine B assay; details: SK-OV-3, 48 h
Summary of the method: (§5)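 NCI five-dose screen on the full 60-cell-line panel. Cells were given 10-fold dilutions from 10^-4 to 10^-8 M with continuous 48 h exposure, and growth was read by SRB staining. Percent growth was taken from time-zero, control and treated absorbances. GI50, TGI and LC50 were then derived, the GI50 being the concentration that gives a 50% lower net protein increase than control.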

SF-539 [4] = assay: Growth inhibition of human SF539 cells assessed as cell growth at 10^-5 M after 48 hrs by sulforhodamine B assay; details: SF-539, 48 h, read-out: Activity; summary of the method: as §2
Malme-3M = assay: Growth inhibition of human MALME-3M cells after 48 hrs by sulforhodamine B assay; summary of the method: as §3
PC-3 [5] = assay: Growth inhibition of human PC3 cells after 48 hrs by sulforhodamine B assay; details: PC-3, 48 h; summary of the method: as §5
TK-10 = assay: Growth inhibition of human TK10 cells after 48 hrs by sulforhodamine B assay; details: TK-10, 48 h; for CC50: read-out: LC50 (the source's name); summary of the method: as §1
MDA-MB-435 = assay: Growth inhibition of human MDA-MB-435 cells assessed as cell growth at 10^-5 M after 48 hrs by sulforhodamine B assay; details: MDA-MB-435, 48 h, read-out: Activity; summary of the method: as §2
IGROV-1 = assay: Growth inhibition of human IGROV1 cells after 48 hrs by sulforhodamine B assay; details: IGROV-1, 48 h; summary of the method: as §3
SF-539 [6] = assay: Growth inhibition of human SF539 cells after 48 hrs by sulforhodamine B assay; details: SF-539, 48 h; for CC50: read-out: LC50 (the source's name); summary of the method: as §5
NCI-H322M = assay: Growth inhibition of human NCI-H322M cells after 48 hrs by sulforhodamine B assay; details: for CC50: read-out: LC50 (the source's name); summary of the method: as §5
T47D = assay: Growth inhibition of human T47D cells assessed as cell growth at 10^-5 M after 48 hrs by sulforhodamine B assay; details: read-out: Activity
Summary of the method: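 NCI primary one-dose screen: single concentration of 10^-5 M added to culture, 48 h incubation, SRB protein-dye endpoint. Percent growth of treated cells measured spectrophotometrically against untreated controls.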

A549 = assay: Growth inhibition of human A549/ATCC cells assessed as cell growth at 10^-5 M after 48 hrs by sulforhodamine B assay; details: A549, 48 h, read-out: Activity; summary of the method: as §4
SNB-19 = assay: Growth inhibition of human SNB19 cells after 48 hrs by sulforhodamine B assay; details: SNB-19, 48 h; summary of the method: as §1
UACC-257 = assay: Growth inhibition of human UACC257 cells after 48 hrs by sulforhodamine B assay; details: UACC-257, 48 h; for CC50: read-out: LC50 (the source's name); summary of the method: as §1
NCI-H460 = assay: Growth inhibition of human NCI-H460 cells assessed as cell growth at 10^-5 M after 48 hrs by sulforhodamine B assay; details: NCI-H460, 48 h, read-out: Activity; summary of the method: as §2
OVCAR-5 = assay: Growth inhibition of human OVCAR5 cells assessed as cell growth at 10^-5 M after 48 hrs by sulforhodamine B assay; details: OVCAR-5, 48 h, read-out: Activity; summary of the method: as §2
MDA-MB-468 = assay: Growth inhibition of human MDA-MB-468 cells after 48 hrs by sulforhodamine B assay; details: MDA-MB-468, 48 h; summary of the method: as §5
LOX IMVI = assay: Growth inhibition of human LOXIMVI cells assessed as cell growth at 10^-5 M after 48 hrs by sulforhodamine B assay; details: read-out: Activity; summary of the method: as §4
HCT-116 [7] = assay: Growth inhibition of human HCT116 cells after 48 hrs by sulforhodamine B assay; details: HCT-116, 48 h; summary of the method: as §3

## O=C(CN1CCN(c2cc3c(cc2F)c(=O)c(C(=O)O)cn3C2CC2)CC1)Nc1ccc(C(=O)/C=C/c2ccccc2)cc1
SR
  GI50: 1.54 µM
  LC50 (concentration killing 50% of cells): > 100 µM
  TGI: 6.1 µM
PC-3 [1]
  growth at 10 µM: 55.2%
ACHN
  GI50: 3.3 µM
  TGI: 31.9 µM
  CC50: > 100 µM
U-251
  GI50: 2.92 µM
  LC50 (concentration killing 50% of cells): > 100 µM
  TGI: > 100 µM
HCT-116 [2]
  growth at 10 µM: -83.6%
UACC-62
  GI50: 3.71 µM
  LC50: > 100 µM
  TGI: > 100 µM
[3]
  growth at 10 µM: 93.5%
DU-145
  GI50: 3.74 µM
  LC50 (concentration killing 50% of starting cells): > 100 µM
  TGI: > 100 µM
SK-OV-3
  GI50: 27.3 µM
  LC50: > 100 µM
  TGI: > 100 µM
SF-539 [4]
  growth at 10 µM: 26.2%
Malme-3M
  GI50: 2.89 µM
  LC50: > 100 µM
  TGI: 8.87 µM
PC-3 [5]
  GI50: 3.16 µM
  LC50: > 100 µM
  TGI: > 100 µM
TK-10
  GI50: 4.19 µM
  TGI: > 100 µM
  CC50: > 100 µM
MDA-MB-435
  growth at 10 µM: 19.2%
IGROV-1
  GI50: 3.67 µM
  LC50 (concentration giving 50% net cell kill): > 100 µM
  TGI: > 100 µM
SF-539 [6]
  GI50: 3.6 µM
  TGI: > 100 µM
  CC50: > 100 µM
NCI-H322M
  GI50: 4.04 µM
  TGI: 58.7 µM
  CC50: > 100 µM
T47D
  growth at 10 µM: 85.1%
A549
  growth at 10 µM: 4.12%
SNB-19
  GI50: 3.05 µM
  LC50: > 100 µM
  TGI: > 100 µM
UACC-257
  GI50: 3.9 µM
  TGI: 90.8 µM
  CC50: > 100 µM
NCI-H460
  growth at 10 µM: 7.12%
OVCAR-5
  growth at 10 µM: 82.6%
MDA-MB-468
  GI50: 2.45 µM
  LC50 (concentration killing 50% of starting cells): > 100 µM
  TGI: 23.2 µM
LOX IMVI
  growth at 10 µM: 5.67%
HCT-116 [7]
  GI50: 0.66 µM
  LC50: 9.55 µM
  TGI: 2.68 µM

## COc1cc(/C=C/C(=O)c2ccc(NC(=O)CN3CCN(c4cc5c(cc4F)c(=O)c(C(=O)O)cn5C4CC4)CC3)cc2)cc(OC)c1OC
SR
  GI50: 0.21 µM
  LC50 (concentration killing 50% of cells): > 100 µM
  TGI: > 100 µM
PC-3 [1]
  growth at 10 µM: 21.5%
ACHN
  GI50: 0.45 µM
  TGI: 7.09 µM
  CC50: > 100 µM
U-251
  GI50: 0.33 µM
  LC50 (concentration killing 50% of cells): 12.9 µM
  TGI: 1.29 µM
HCT-116 [2]
  growth at 10 µM: -88.2%
UACC-62
  GI50: 0.8 µM
  LC50: 27.9 µM
  TGI: 3.63 µM
[3]
  growth at 10 µM: 98.2%
DU-145
  GI50: 0.67 µM
  LC50 (concentration killing 50% of starting cells): > 100 µM
  TGI: > 100 µM
SK-OV-3
  GI50: 3.57 µM
  LC50: > 100 µM
  TGI: > 100 µM
SF-539 [4]
  growth at 10 µM: -15.8%
Malme-3M
  GI50: 1.81 µM
  LC50: > 100 µM
  TGI: 7.65 µM
PC-3 [5]
  GI50: 0.56 µM
  LC50: > 100 µM
  TGI: > 100 µM
TK-10
  GI50: 1.29 µM
  TGI: 16.5 µM
  CC50: > 100 µM
MDA-MB-435
  growth at 10 µM: -1.52%
IGROV-1
  GI50: 0.4 µM
  LC50 (concentration giving 50% net cell kill): 8.43 µM
  TGI: 1.72 µM
SF-539 [6]
  GI50: 0.49 µM
  TGI: 2.62 µM
  CC50: > 100 µM
NCI-H322M
  GI50: 0.29 µM
  TGI: 2.3 µM
  CC50: > 100 µM
T47D
  growth at 10 µM: 17.6%
A549
  growth at 10 µM: -19.2%
SNB-19
  GI50: 2.78 µM
  LC50: > 100 µM
  TGI: > 100 µM
UACC-257
  GI50: 1.42 µM
  TGI: 65.4 µM
  CC50: > 100 µM
NCI-H460
  growth at 10 µM: -20%
OVCAR-5
  growth at 10 µM: 16.9%
MDA-MB-468
  GI50: 0.33 µM
  LC50 (concentration killing 50% of starting cells): 40.7 µM
  TGI: 1.78 µM
LOX IMVI
  growth at 10 µM: -54.7%
HCT-116 [7]
  GI50: 0.23 µM
  TGI: 0.69 µM
